Measurements collected from several papers.
pKi: −log10 of the molar value.
Target: Adenosine receptor A3 (ADORA3, Homo sapiens, UniProt P0DMS8)
Sequence (P0DMS8 1-318, as in one of the studies): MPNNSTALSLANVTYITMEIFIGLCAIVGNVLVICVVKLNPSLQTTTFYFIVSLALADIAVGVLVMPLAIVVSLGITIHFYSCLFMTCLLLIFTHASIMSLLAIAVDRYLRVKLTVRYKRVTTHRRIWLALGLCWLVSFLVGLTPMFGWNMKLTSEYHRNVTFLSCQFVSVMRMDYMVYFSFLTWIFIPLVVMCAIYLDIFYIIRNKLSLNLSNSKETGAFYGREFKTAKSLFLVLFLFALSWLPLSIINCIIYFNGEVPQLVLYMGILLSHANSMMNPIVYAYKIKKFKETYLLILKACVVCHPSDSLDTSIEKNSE

SMILES	effect on	method	setting	pKi
CCCCn1c(=O)c2[nH]c(C34CC5CC(CC3C5)C4)nc2n(CCCO)c1=O	ligand displacement	radioligand	cell membranes	< 6.00
O[C@@H]1[C@H](O)[C@@H]2C[C@@H]2[C@H]1n1cnc2c(NCc3cn(C45CC6CC(CC(C6)C4)C5)nn3)nc(Cl)nc21	ligand displacement	radioligand	cell membranes	5.66
CNC(=O)[C@@]12C[C@@H]1[C@@H](n1cnc3c(NCc4cccc(Cl)c4)nc(C#Cc4cccc(C(=O)NCCOCCOCCOCCOCCOCCOCCC(=O)N5CCC(c6ccc(-c7cc(C(=O)O)cc8cc(-c9ccc(C(F)(F)F)cc9)ccc78)cc6)CC5)c4)nc31)[C@H](O)[C@@H]2O	ligand displacement in cells	radioligand	–	8.44
CCNC(=O)C1OC(n2cnc3c(N)nc(NN=CC4CCC=CO4)nc32)C(O)C1O (stereo not shown)	ligand displacement	radioligand	–	7.80
COCCOc1ccc(N2CCN(CCn3ncc4c3nc(N)n3nc(-c5ccco5)nc43)CC2)cc1	ligand displacement	radioligand	cell membranes	< 6.00
O=C(NCCC(c1ccccc1)c1ccccc1)[C@H]1S[C@@H](n2cnc3c(NCc4cccc(I)c4)ncnc32)[C@H](O)[C@@H]1O	ligand displacement	radioligand	–	6.94
OC[C@@]12C[C@@H]1[C@@H](n1cnc3c(NC(C4CCCC4)C4CCCC4)nc(Cl)nc31)[C@H](O)[C@@H]2O	ligand displacement	radioligand	–	5.36
CNC(=O)[C@@]12C[C@@H]1[C@@H](n1cnc3c(NCc4cn(-c5ccc(C(=O)NCCCF)cc5)nn4)nc(Cl)nc31)[C@H](O)[C@@H]2O	ligand displacement	radioligand	cell membranes	7.44
CCCN1CCCn2c1nc1c2c(=O)n(C)c(=O)n1C	ligand displacement	radioligand	cell membranes	< 5.00
CC(C)=CCNc1ncnc2c1ncn2[C@@H]1O[C@H](CO)[C@@H](O)[C@H]1O	ligand displacement	radioligand	cell membranes	6.80
Nc1nc2ccc(Cl)cc2c2nc(-c3ccco3)nn12	ligand displacement in cells	BRET	–	8.12
CN1CCCn2c1nc1c2c(=O)n(C)c(=O)n1C	ligand displacement	radioligand	cell membranes	< 5.00
NC1C(O)C(n2cnc3c(NCc4cccc(I)c4)ncnc32)C2CC12 (stereo not shown)	ligand displacement	radioligand	cell membranes	5.26
CCCCCN1CCCn2c1nc1c2c(=O)n(C)c(=O)n1C	ligand displacement	radioligand	cell membranes	< 5.00
CNC(=O)[C@@]12C[C@@H]1[C@@H](n1cnc3c(NCc4cn(C56CC7CC(CC(C7)C5)C6)nn4)nc(Cl)nc31)[C@H](O)[C@@H]2O	ligand displacement	radioligand	cell membranes	7.42
Nc1nc2c(cnn2CCc2ccccc2)c2nc(-c3ccco3)nn12	ligand displacement in cells	BRET	–	6.80
